The record followed here is ChEMBL document CHEMBL1125701 (J Med Chem, 1991).

Assay [1] addresses Mu-type opioid receptor (Cavia porcellus) (UniProt P97266). The assay is described as follows: Antagonistic potency at opioid receptor mu (200 nM) (Ke =IC50 in the presence of antagonist divided by the control IC50 value). The format is functional. In short, it runs like this: (§1)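 Electrically stimulated guinea pig ileal longitudinal muscle, μ agonist morphine. The antagonist was preincubated for 15 min before agonist testing. Agonist IC50 was measured with and without antagonist on the same preparation. IC50 ratio = IC50 with antagonist / control IC50. Ke = [antagonist]/(IC50 ratio − 1).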

Assay [2] concerns the target Kappa-type opioid receptor (Cavia porcellus) (UniProt P41144). The assay is described as follows: Antagonistic potency at opioid receptor kappa (200 nM) (Ke =IC50 in the presence of antagonist divided by the control IC50 value). The format is functional. The method in brief:
(§2)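 Electrically stimulated guinea pig ileal longitudinal muscle, κ agonist ethylketazocine. The antagonist was preincubated for 15 min before agonist testing. Agonist IC50 was measured with and without antagonist on the same preparation. IC50 ratio = IC50 with antagonist / control IC50. Ke = [antagonist]/(IC50 ratio − 1).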

The target in assay [3] is Delta-type opioid receptor (Mus musculus) (UniProt P32300). The assay is described as follows: Antagonistic potency at opioid receptor delta (20 nM) (Ke =IC50 in the presence of antagonist divided by the control IC50 value). Type of assay: functional. In short, it runs like this: (§3)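 Electrically stimulated mouse vas deferens preparation, δ agonist DADLE. The antagonist was incubated with the tissue for 15 min before agonist testing. DADLE IC50 was measured with and without antagonist on the same preparation. IC50 ratio = IC50 with antagonist / control IC50. Ke = [antagonist]/(IC50 ratio − 1).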

In assay [4] the target is Mu-type opioid receptor (Cavia porcellus) (UniProt P97266).
In assay [5] the target is Kappa-type opioid receptor (Cavia porcellus) (UniProt P41144).
Assay [6] has the same target. The assay is described as follows: Selectivity ratio is IC50 value of opioid receptor kappa to that of opioid receptor delta.
The target is the same in assay [7]. The assay can be described thus: Antagonistic potency at opioid receptor kappa (20 nM) (Ke =IC50 in the presence of antagonist divided by the control IC50 value). Type of assay: functional. In short, it runs like this:
as §2

Assay [8] addresses Delta-type opioid receptor (Mus musculus) (UniProt P32300). The assay is described as follows: Antagonistic potency at opioid receptor delta (100 nM) (Ke =IC50 in the presence of antagonist divided by the control IC50 value). The format is functional. The method in brief: as §3
Assay [9] deals with Kappa-type opioid receptor (Homo sapiens) (UniProt P41145). The assay can be described thus: Competitive inhibition of Ethylketazocine on Guinea pig ileal longitudinal muscle for the opioid receptor kappa at 20 nM. Type of assay: functional. The method in brief:
as §2

Assay [10] addresses Mu-type opioid receptor (Cavia porcellus) (UniProt P97266). The assay can be described thus: Selectivity ratio is IC50 value of mu-opioid receptor to that of delta-opioid receptor.
The target in assay [11] is Kappa-type opioid receptor (Homo sapiens) (UniProt P41145). Conditions: 100 nM.
The target of assay [12] is Mu-type opioid receptor (Homo sapiens) (UniProt P35372). Conditions: 100 nM.
In assay [13] the target is Kappa-type opioid receptor (Cavia porcellus) (UniProt P41144). The assay can be described thus: Selectivity ratio is Ki value of opioid receptor kappa to that of delta-opioid receptor.
Assay [14] addresses Mu-type opioid receptor (Cavia porcellus) (UniProt P97266). The assay can be described thus: Selectivity ratio is Ki value of mu-opioid receptor to that of delta-opioid receptor.
In assay [15] the target is Kappa-type opioid receptor (Homo sapiens) (UniProt P41145). The assay is described as follows: Competitive inhibition of Ethylketazocine on Guinea pig ileal longitudinal muscle for the opioid receptor kappa at 200 nM. The format is functional. The method in brief: as §2
Assay [16] deals with Mu-type opioid receptor (Homo sapiens) (UniProt P35372). The assay can be described thus: Competitive inhibition of Morphine on Guinea pig ileal longitudinal muscle for the opioid receptor mu at 200 nM. The format is functional. The method in brief:
as §1

The target of assay [17] is Kappa-type opioid receptor (Cavia porcellus) (UniProt P41144). The assay is described as follows: Selectivity ratio is IC50 value of opioid receptor kappa to that of delta-opioid receptor.
The target in assay [18] is Kappa-type opioid receptor (Cavia porcellus, UniProt P41144). The assay can be described thus: Compound was evaluated for the binding affinity to opioid receptor kappa using [3H]-EK as radioligand in guinea pig brain membrane. The format is cell membranes. In short, it runs like this: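 Radioligand displacement in guinea pig brain membranes, modified from an earlier published method. [3H]EK was used with 1 μM DAMGO present to block μ sites.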

Assay [19] concerns the target Mu-type opioid receptor (Cavia porcellus, UniProt P97266). The assay is described as follows: Compound was evaluated for the binding affinity to Opioid receptor mu using [3H]DAMGO as radioligand in guinea pig brain membrane. The format is cell membranes.
In assay [20] the target is Delta-type opioid receptor (Mus musculus) (UniProt P32300). The assay can be described thus: Antagonistic potency at opioid receptor delta (200 nM) (Ke =IC50 in the presence of antagonist divided by the control IC50 value). The format is functional. In short, it runs like this: as §3

In general, Ki refers to the dissociation constant of the complex between target and ligand, obtained from inhibition or displacement.

Consider `Oc1ccc2c3c1O[C@H]1c4oc5ccccc5c4C[C@@]4(O)[C@@H](C2)N(CC2CC2)CC[C@]314`, for which the Ke in assay [1] was 27; in assay [2], 48; in [3], 0.27.

Turning to `Cn1c2c(c3c1[C@@H]1Oc4c(O)ccc5c4[C@@]14CCN(CC1CC1)[C@H](C5)[C@]4(O)C3)CCCC2`, the Ke in assay [4] was 158; in assay [5] it was 254.

For the compound `Oc1ccc2c3c1O[C@H]1C(c4ccc[nH]4)=CC[C@@]4(O)[C@@H](C2)N(CC2CC2)CC[C@]314`, in assay [6], the Ratio was found to be 0.03. For the same compound, the Ke in assay [7] is 0.23; in assay [8], 8.2. For the same compound, the IC50 ratio in [9] worked out at 89.

On to `Oc1ccc2c3c1O[C@H]1c4nc5ccccc5cc4C[C@@]4(O)[C@@H](C2)N(CC2CC2)CC[C@]314`, for which the Ratio in assay [6] was 8; in assay [10], 6. The Ke came out at 1.9 in [8], 11 in assay [4] and 15.4 in assay [5]. The IC50 ratio is 7.5 in assay [11] and 9.9 in [12].

Regarding `Oc1ccc2c3c1O[C@H]1c4nc5ccccc5nc4C[C@@]4(O)[C@@H](C2)N(CC2CC2)CC[C@]314`, the Ratio stood at 5 in assay [6], 227 in assay [13], 3 in assay [10] and 9 in [14]. Moreover, the Ke in assay [1] is 5.5; in assay [2] it was 10; in [3], 1.9. The figures for the IC50 ratio in [15] and in assay [16] were 21 and 37, respectively.

In the case of `Oc1ccc2c3c1O[C@H]1C(c4ccccc4)=CC[C@@]4(O)[C@@H](C2)N(CC2CC2)CC[C@]314`, the figures for the Ke in assay [8], in [4] and in assay [5] were 13.5, 0.68 and 1.7, respectively. In addition, the IC50 ratio in assay [12] was 148.

`Oc1ccc2c3c1O[C@H]1C(c4c[nH]c5ccccc45)=CC[C@@]4(O)[C@@H](C2)N(CC2CC2)CC[C@]314`: the Ratio amounted to 0.16 in assay [17], 6 in assay [13], 0.21 in [10] and 0.6 in assay [14]. Also, the Ke in assay [1] is 1.1; in assay [2], 0.83; in assay [20] it was 5.1. Also, the results for the Ki in assay [18] and in assay [19] were 6.2 nM and 0.63 nM, respectively. The results for the IC50 ratio in assay [15] and in [16] were 243 and 189, respectively.
